Compound activity deposited in PubChem by The Scripps Research Institute Molecular Screening Center.
TAAR1 antag = antagonists of human TAAR1 | Q96RJ0 | CHO RD-HGA16 TAAR1, Fluo-8 calcium fluorescence, antagonist | inhibition, % at 3 µM | 360,000 compounds, 1.5% hits;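 active = inhibition above a per-plate cutoff, the mean inhibition of test compounds on that plate plus 3 SD, cut at about 49% in these data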
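Material: CHO RD-HGA16 cells bearing hTAAR1; compound dosing: one-point dosing, 3 µM nominal final; schedule: dye loading 75 min at 37 °C, then 30 min room temperature; measured by: calcium fluorescence with Fluo-8; control set: vehicle and agonist controls; replication: n of 1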
TAAR1 agonist = human TAAR1 agonism | 360,000 compounds, 0.99% hits | CHO RD-HGA16 TAAR1, Fluo-8 calcium fluorescence; vehicle wells 0%, saturating PEA agonist 100% | activation, % at 3 µM | Q96RJ0;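 active = activation above the mean activation of all test compounds in the run plus 3 SD, cut at about 38% in these data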
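Assay system: CHO-derived RD-HGA16 cells with stable Gα16 and human TAAR1; timing: 17-24 h seeding, 75 min 37 °C dye, 30 min RT; read-out: % activation from peak over basal fluorescence ratio, DMSO-to-PEA scaled; measured by: kinetic Fluo-8 calcium fluorescence; benchmarks: low control DMSO, high control PEA (EC100); doses: 3 µM single concentration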
CHRM4 antagonist = blocks acetylcholine activation of human M4 receptor. P08173. CHO-hM4 cells, ACh EC80, Fluo-8 calcium fluorescence. inhibition, % at 3 µM. 360,000 compounds, 0.73% hits;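 active = inhibition above its plate's cutoff, the mean inhibition of sample wells plus 3 SD, cut at about 27% in these data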
Target sequence (P08173 whole entry, looked up): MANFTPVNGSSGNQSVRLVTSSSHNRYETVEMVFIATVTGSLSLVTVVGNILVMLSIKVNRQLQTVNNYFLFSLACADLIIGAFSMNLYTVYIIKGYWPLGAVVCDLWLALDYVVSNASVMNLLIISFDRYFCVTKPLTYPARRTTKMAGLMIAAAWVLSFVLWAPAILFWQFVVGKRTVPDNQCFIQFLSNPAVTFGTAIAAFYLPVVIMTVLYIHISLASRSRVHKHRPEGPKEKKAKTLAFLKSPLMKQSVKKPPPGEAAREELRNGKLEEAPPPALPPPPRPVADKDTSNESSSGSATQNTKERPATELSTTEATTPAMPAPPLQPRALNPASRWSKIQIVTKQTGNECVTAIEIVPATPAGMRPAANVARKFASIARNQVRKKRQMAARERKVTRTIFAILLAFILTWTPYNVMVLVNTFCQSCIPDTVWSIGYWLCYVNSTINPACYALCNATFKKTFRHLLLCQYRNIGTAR
CHRM4 PAM = potentiates acetylcholine response at human M4 receptor | P08173 | CHO-K1 hM4/Gqi5, Fluo-8 calcium fluorescence, ACh EC20; 0% = ACh EC20, 100% = maximal ACh | activation, % at 3 µM | 360,000 compounds, 0.4% hits | AID 624126;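 active = activation above its plate's cutoff, the mean activation of sample wells plus 3 SD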
M4 ag = agonists of human muscarinic M4 receptor (CHRM4); P08173; CHO-K1 hM4/Gqi5, Fluo-8 calcium fluorescence; vehicle 0%, full acetylcholine response 100%; activation, % at 3 µM; 360,000 compounds, 0.14% hits;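 active = activation above the run mean over all test wells plus 3 SD, cut at about 32% in these data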;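 also: peak over basal fluorescence ratio per well then scaled between controls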
TAAR1 ag confirm = confirmation of human TAAR1 agonists. shares compounds with TAAR1 agonist. CHO RD-HGA16 TAAR1, Fluo-8 calcium fluorescence; scaled: DMSO 0%, maximal phenethylamine 100%. activation, % at 3 µM. 2,400 compounds, 82% hits;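 active = activation above a cutoff set at the run's mean compound activation plus 3 SD, cut at about 39% in these data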
Ga16 nonsel ag = nonselective agonist in parental cells, TAAR1 agonist counter-screen; shares compounds with TAAR1 agonist; CHO-Ga16 parental, Fluo-8 calcium fluorescence; normalized to maximal ATP response, DMSO zero; activation, % at 3 µM; 2,400 compounds, 50% hits;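 active = activation above the run cutoff, the mean activation over all tested wells plus 3 SD, cut at about 12% in these data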
TAAR1 desens = TAAR1 response desensitization, agonist counter-screen. CHO RD-HGA16 hTAAR1, Fluo-8 calcium, beta-PEA response inhibition. AID 651951. shares compounds with TAAR1 agonist. inhibition, % at 3 µM. 2,400 compounds, 46% hits;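 active = inhibition above the run cutoff, the mean inhibition of all test compounds plus 3 SD, cut at about 49% in these data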;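 also: beta-PEA stimulus applied at its EC80; loss of beta-PEA calcium signal after compound pretreatment read as receptor desensitization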
Ga16 antag count = counter-screen for TAAR1 agonists: nonselective Ga16 antagonists; inhibition, % at 3 µM; 2,400 compounds, 39% hits; CHO-Ga16 ATP-induced calcium, Fluo-8 fluorescence; shares compounds with TAAR1 agonist;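 active = inhibition above the plate's mean compound inhibition plus 3 SD, computed per plate, cut at about 22% in these data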
Numbers stand for hits; n = inactive; x = no result shown. Hits are enriched below; roughly 3% of the tested compounds scored in any of these assays.

SMILES	TAAR1 antag	TAAR1 agonist	CHRM4 antagonist	CHRM4 PAM	M4 ag	TAAR1 ag confirm	Ga16 nonsel ag	TAAR1 desens	Ga16 antag count
CN1C(=O)NC(c2ccccc2)C2=C1CN(CCc1ccccc1)C2=O (stereo unspecified)	n	58	n	n	n	72	n	54	n
CCOC(=O)c1csc(NC(=O)CSc2nnnn2-c2ccc(OC)cc2)n1	n	53.3	n	n	n	n	16.2	n	n
CCC1(c2ccccc2)NC(=O)N(CC(=O)Nc2ccccc2N2CCCCC2)C1=O (stereo unspecified)	51.7	70.1	n	n	n	78.3	44.9	62.9	29.8
CC1=C(NCCc2ccccc2)CCC1=O	60	95	n	n	n	103	n	87	n
O=S1(=O)CCC(N(N=Cc2ccco2)c2ccccc2)C1 (stereo unspecified)	n	n	x	x	x	x	x	x	x
CC12CCC3c4ccc(OCCCO)c([N+](=O)[O-])c4CCC3C1CCC2=O (stereo unspecified)	n	n	x	x	x	x	x	x	x
Cc1ccccc1S(=O)(=O)NC(=O)C1(C)CCN1C(=O)CC1CCCC1 (stereo unspecified)	n	n	n	n	n	x	x	x	x
NNC(=O)c1ccc(COc2ccc3ccccc3c2)cc1	n	72	n	n	n	93	51	49	23
OC(CNCCc1ccc(Cl)cc1)COCc1ccco1 (stereo unspecified)	n	56	n	n	n	67	n	n	n
Cc1ccc(-c2cc(-c3ccco3)c3c(N)c(C(=O)NN)oc3n2)cc1	n	n	n	n	n	x	x	x	x
Cc1ccc(S(=O)(=O)Nc2ccc(N(C)S(=O)(=O)c3ccc(C)cc3)cc2)cc1	n	52	n	n	n	45	19	n	n
Cc1cc(-c2cc(NC(=O)Cc3c(C)[nH]c4ccccc34)ccc2Nc2cccnc2)ccc1F	n	n	x	x	x	x	x	x	x
COc1ccc2c(c1)-c1nc(NC(=O)c3ccco3)sc1CC2	n	n	n	n	n	x	x	x	x
Cc1ccc(Cn2nnc3c(=O)[nH]c(C4CCN(S(=O)(=O)c5ccccc5)CC4)nc32)cc1	x	x	n	n	n	x	x	x	x
O=C(Nc1ccccc1)Nc1ccno1	n	48.3	n	n	n	86.7	n	67.2	n
COc1cccc(-c2nc3n(n2)CCc2ccccc2-3)c1	n	n	n	n	n	x	x	x	x
C=CC[C@]12C[C@@]3(O[C@H](C4CCCCC4)N=C3C[C@H](c3ccc(OC)cc3)[C@H]1C)N(Cc1ccncc1)C2=O	n	n	x	x	x	x	x	x	x
Oc1ccccc1/C=N/Nc1nn[nH]n1	n	n	n	n	n	x	x	x	x
